Active and inactive are the calls of the source. No cut-off for these calls is given here.
Columns and labels:
[1] = In vitro Natural Killer cell activity (Activation of murine splenocyte NK cells by its ability to lyze YAC-1 target cells in chromium release assay) relative to interleukin 2; Range 0-20%; assay type: functional, Mus musculus
Outline: (§1)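 Spleens from female C57BL/6 (H-2b) mice, 6–8 weeks old, homogenized in RPMI 1640 with 10% FCS and 2 mM L-glutamine. Mononuclear cells isolated on a Lympholyte M gradient (800g, 20 min), washed in PBS, viability checked by trypan blue. 5×10^5 splenocytes with compound incubated 4 h with 5×10^3 51Cr-labelled YAC-1 cells; % specific lysis from released chromium. Compounds tested at 10^-4–10^-12 M. Peak activity scored relative to IL 2 (100%) in 20% bands. Actives run 2–5 times, inactives once.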

[2] = In vitro Natural Killer cell activity (Activation of murine splenocyte NK cells by its ability to lyze YAC-1 target cells in chromium release assay) relative to interleukin 2 at 10E-4 to 10E-12 M conc; Range 81-100%; assay type: functional, Mus musculus; outline: as §1
[3] = In vitro Natural Killer cell activity (Activation of murine splenocyte NK cells by its ability to lyze YAC-1 target cells in chromium release assay) relative to interleukin 2 at 10E-4 to 10E-12 M conc.; assay type: functional, Mus musculus; outline: as §1
[4] = In vitro Natural Killer cell activity (Activation of murine splenocyte NK cells by its ability to lyze YAC-1 target cells in chromium release assay) relative to interleukin 2 at 10E-4 to 10E-12 M conc; Range 41-60%; assay type: functional, Mus musculus; outline: as §1
Mus musculus [5] = species on record: Mus musculus; experiment: Peak or the range of peak activity relative to positive IL 2 control; Range 10e-12-10e-4; assay type: functional; outline: as §1
[6] = In vitro Natural Killer cell activity (Activation of murine splenocyte NK cells by its ability to lyze YAC-1 target cells in chromium release assay) relative to interleukin 2 at 10E-4 to 10E-10 M conc; Range 41-60%; assay type: functional, Mus musculus; outline: as §1
[7] = In vitro Natural Killer cell activity (Activation of murine splenocyte NK cells by its ability to lyze YAC-1 target cells in chromium release assay) relative to interleukin 2 at 10E-8 to 10E-12 M conc; Range 41-60%; assay type: functional, Mus musculus; outline: as §1
[8] = In vitro Natural Killer cell activity (Activation of murine splenocyte NK cells by its ability to lyze YAC-1 target cells in chromium release assay) relative to interleukin 2 at 10E-4 to 10E-12 M conc; Range 61-80%; assay type: functional, Mus musculus; outline: as §1
Mus musculus [9] = species on record: Mus musculus; experiment: Peak or the range of peak activity relative to positive IL 2 control; Range 10e-12-10e-5; assay type: functional; outline: as §1
Mus musculus [10] = experiment: Antimetastatic effect in lungs of C57BL/6 mice injected iv on day 0 with 250000 B16 melanoma cells and a dose of 0 mg/kg of compound in exp 1; assay type: functional, Lung
Outline: (§2)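 Female C57BL/6 mice, 6–8 weeks old, given 2.5×10^5 B16F10 melanoma cells iv on day 0. Sacrifice on day 24; lungs fixed and surface tumour colonies counted. Mean ± SEM; n = 8 in exp 1, n = 4 in exp 2.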

Mus musculus [11] = experiment: Antimetastatic effect in lungs of C57BL/6 mice injected iv on day 0 with 250000 B16 melanoma cells and a dose of 25 mg/kg of compound in exp 1; assay type: functional, Lung; outline: as §2
Mus musculus [12] = experiment: Antimetastatic effect in lungs of C57BL/6 mice injected iv on day 0 with 250000 B16 melanoma cells and a dose of 25 mg/kg of compound in exp 2; assay type: functional, Lung; outline: as §2
Mus musculus [13] = experiment: Antimetastatic effect in lungs of C57BL/6 mice injected iv on day 0 with 250000 B16 melanoma cells and a dose of 50 mg/kg of compound in exp 2; assay type: functional, Lung; outline: as §2
Mus musculus [14] = experiment: Antimetastatic effect in lungs of C57BL/6 mice injected iv on day 0 with 250000 B16 melanoma cells and a dose of 0 mg/kg of compound in exp 2; assay type: functional, Lung; outline: as §2
Mus musculus [15] = species on record: Mus musculus; experiment: The compound was tested in vitro for B cell proliferation (PWM, LPS) against murine splenocytes; No effect; assay type: functional
Mus musculus [16] = species on record: Mus musculus; experiment: The compound was tested in vitro for T cell proliferation (PHA, ConA) against murine splenocytes; No effect; assay type: functional
Mus musculus [17] = species on record: Mus musculus; experiment: The compound was tested in vitro for mixed lymphocyte reaction against murine splenocytes; No effect; assay type: functional
Mus musculus [18] = species on record: Mus musculus; experiment: The compound was tested in vitro for phagocytotic activity against murine whole blood; No effect; assay type: functional
Mus musculus [19] = species on record: Mus musculus; experiment: The compound was tested in vitro for respiratory burst against murine whole blood; No effect; assay type: functional
Mus musculus [20] = species on record: Mus musculus; experiment: In vitro for cytotoxic T lymphocyte activity against murine splenocytes; Range 21-40% of IL 2; assay type: functional
[21] = In vitro Natural Killer cell activity (Activation of murine splenocyte NK cells by its ability to lyze YAC-1 target cells in chromium release assay) relative to interleukin 2 at 10E-4 to […] conc; Range 101-120%; assay type: functional, Mus musculus; outline: as §1
Mus musculus [22] = species on record: Mus musculus; experiment: Peak or the range of peak activity relative to positive IL 2 control; Range 10e-12-10e-7; assay type: functional; outline: as §1
Homo sapiens [23] = species on record: Homo sapiens; experiment: Iin vitro NK cell cytolytic activity (K 562 target) using human PBML; Range 81-100%; assay type: functional
Outline: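 PBML isolated from heparinized human blood by Ficoll-Hypaque density gradient centrifugation. For the NK assay (K562 targets), activity is scored relative to an IL 2 control.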

Homo sapiens [24] = species on record: Homo sapiens; experiment: The compound was tested in vitro for phagocytotic activity against human PBML; No effect; assay type: functional
Homo sapiens [25] = species on record: Homo sapiens; experiment: The compound was tested in vitro for respiratory burst against human PBML; No effect; assay type: functional
[26] = In vitro Natural Killer cell activity (Activation of murine splenocyte NK cells by its ability to lyze YAC-1 target cells in chromium release assay) relative to interleukin 2 at 10E-4 to 10E-12 M conc; Range 21-40%; assay type: functional, Mus musculus; outline: as §1
Mus musculus [27] = species on record: Mus musculus; experiment: Peak or the range of peak activity relative to positive IL 2 control; Range 10e-8-10e-4; assay type: functional; outline: as §1
[28] = In vitro Natural Killer cell activity (Activation of murine splenocyte NK cells by its ability to lyze YAC-1 target cells in chromium release assay) relative to interleukin 2 at 10E-6 to 10E-12 M conc; Range 21-40%; assay type: functional, Mus musculus; outline: as §1

## CC(=O)OCCCCCCNC(=O)[C@@H](CCC(N)=O)NC(=O)[C@H](C)N
[1]
  Stimulation: 0%

## C[C@@H](N)C(=O)N[C@@H](CCC(N)=O)C(=O)NCCCCCCO
[2]
  Stimulation: 101%

## C[C@@H](N)C(=O)N[C@@H](CCC(N)=O)C(=O)NCCCCCCO[C@H]1O[C@H](CO)[C@H](O)[C@@H](O)[C@H]1O
[2]
  Stimulation: 0%

## CC1OC(OCCCCCCNC(=O)[C@@H]2CCCN2C(=O)[C@H](C)N)C(O)C(O)C1O (some centres undefined)
[3]
  Stimulation: 0%

## CC1OC(OCCCCCCNC(=O)[C@H](CCC(N)=O)NC(=O)[C@H](N)C(C)C)C(O)C(O)C1O (some centres undefined)
[4]
  Stimulation: 41%
Mus musculus [5]
  Concentration: 10 pM

## CC1OC(OCCCCCCNC(=O)[C@@H](CCC(N)=O)NC(=O)[C@H](C)N)C(O)C(O)C1O (some centres undefined)
[3]
  Stimulation: 0%

## C[C@@H](N)C(=O)N[C@@H](CCC(N)=O)C(=O)NCCCCCCCCCCCCO
[6]
  Stimulation: 41%

## CC1OC(OCCCCCCNC(=O)[C@H](CCC(N)=O)NC(=O)CCN)C(O)C(O)C1O (some centres undefined)
[1]
  Stimulation: 0%

## CC1OC(SCCCCCCNC(=O)[C@H](CCC(N)=O)NC(=O)[C@@H](C)N)C(O)C(O)C1O (some centres undefined)
[7]
  Stimulation: 41%

## CC(=O)N[C@@H](CCC(N)=O)C(=O)NCCCCCCOC1OC(C)C(O)C(O)C1O (some centres undefined)
[3]
  Stimulation: 0%

## O=C1CC[C@@H](C(=O)NCCCCCCO)N1
[8]
  Stimulation: 61%
Mus musculus [9]
  Concentration: 10 pM

## CC1OC(OCCCCCCNC(=O)[C@H](CCC(N)=O)NC(=O)[C@H](C)N)C(O)C(O)C1O (some centres undefined)
[8]
  Stimulation: 61%
Mus musculus [5]
  Concentration: 10 pM
Mus musculus [9]
  Concentration: 10 pM

## C[C@H](N)C(=O)N[C@@H](CCC(N)=O)C(=O)NCCCCCCO
[4]
  Stimulation: 41%

## C[C@H](N)C(=O)N[C@H](CCC(N)=O)C(=O)NCCCCCCO
[7]
  Stimulation: 41%

## CC1OC(OCCCCCCNC(=O)[C@H](CCC(N)=O)NC(=O)[C@@H](C)N)C(O)C(O)C1O (some centres undefined)
Mus musculus [10]
  No. of lung colonies: 142
Mus musculus [11]
  No. of lung colonies: 109
Mus musculus [12]
  No. of lung colonies: 86
Mus musculus [13]
  No. of lung colonies: 60
Mus musculus [14]
  No. of lung colonies: 101
Mus musculus [15]
  Activity: inactive
Mus musculus [16]
  Activity: inactive
Mus musculus [17]
  Activity: inactive
Mus musculus [18]
  Activity: inactive
Mus musculus [19]
  Activity: inactive
Mus musculus [20]
  Activity: 21%
[21]
  Stimulation: 101%
Mus musculus [22]
  Concentration: 10 pM
Homo sapiens [23]
  Activity: 81%
Homo sapiens [24]
  Activity: inactive
Homo sapiens [25]
  Activity: inactive

## C[C@@H](N)C(=O)N[C@@H](CCC(N)=O)C(=O)NCCCCCC(=O)O
[3]
  Stimulation: 0%

## CC1OC(OCCCCCCNC(=O)[C@@H](N)CCC(N)=O)C(O)C(O)C1O (some centres undefined)
[26]
  Stimulation: 21%
Mus musculus [27]
  Concentration: 100 nM

## CC[C@H](C)[C@H](N)C(=O)N1CCC[C@H]1C(=O)NCCCCCCO
[28]
  Stimulation: 21%

## CC1OC(OCCCCCCNC(=O)[C@@H]2CCC(=O)N2)C(O)C(O)C1O (some centres undefined)
[3]
  Stimulation: 0%
